Compound activity (PubChem)
Rows were chosen to be rich in hits. Some 10% of all compounds tested hit in one or more screens of this group.
L major viab: reduces viability of Leishmania major promastigotes | inhibition, % at 10 µM | hit rate 9% among 200,000 | resazurin fluorescence viability; in the data active = inhibition above about 50%;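 note: promastigotes grown with compound for 44 hours at 28 °C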
PMI activator: phosphomannose isomerase (human) activation; purified human PMI, coupled resazurin fluorescence, 20 min; active compounds read high; 1 = vehicle control, 0 substrate-free wells; activation factor at 20 µM; hit rate 0.005% among 190,000; P34949;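 active = activation factor of 2 or more at 20 µM, relative to plate controls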
Target sequence (P34949 whole entry, looked up): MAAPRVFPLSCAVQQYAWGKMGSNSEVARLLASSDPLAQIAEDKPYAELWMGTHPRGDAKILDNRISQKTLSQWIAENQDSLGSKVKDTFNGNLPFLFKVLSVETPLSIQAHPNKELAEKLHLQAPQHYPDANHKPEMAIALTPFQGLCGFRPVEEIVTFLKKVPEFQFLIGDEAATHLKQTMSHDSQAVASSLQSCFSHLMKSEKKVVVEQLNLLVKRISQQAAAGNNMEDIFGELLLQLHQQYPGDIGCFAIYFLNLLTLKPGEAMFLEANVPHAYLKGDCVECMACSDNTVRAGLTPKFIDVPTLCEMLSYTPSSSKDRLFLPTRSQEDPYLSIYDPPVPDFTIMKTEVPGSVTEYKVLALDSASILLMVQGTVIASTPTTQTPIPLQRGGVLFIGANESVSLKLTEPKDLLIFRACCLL
PMI act satM6P: activators of human phosphomannose isomerase at near-saturating mannose 6-phosphate; P34949; coupled PMI enzyme assay, resazurin fluorescence, 20 min; active compounds read high; 1 = untreated enzyme, 0 = substrate-free blank; activation factor at 20 µM; hit rate 0.34% among 190,000;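 active = activation factor of 2 or more at 20 µM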
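Material: human phosphomannose isomerase with PGI, G6PDH, diaphorase coupling enzymes. Quantity: 15 ng/mL PMI. Medium: HEPES pH 7.4 buffer with MgCl2 and Tween-20. Reagent: Near-saturating mannose-6-phosphate, 1.0 mM. Compound: 20 µM single dose. Times: enzyme reaction with compound 20 min at room temperature. Detection: resorufin fluorescence at Ex 544/Em 590 nm.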
Diaph act CS: activates diaphorase or chemically reduces, flagging diaphorase assay artifacts; Diaphorase/resazurin coupled assay, resorufin fluorescence, 16 min; active compounds read high; 1 = vehicle wells, 0 = NADH-free wells; activation factor at 20 µM; hit rate 0.005% among 190,000;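 active = diaphorase activity raised at least twofold by the compound at 20 µM; inactive = activation factor below 2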
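Measured by – red resorufin fluorescence at 544/590 nm excitation/emission · Test system – Clostridium kluyveri diaphorase, purified enzyme · Incubation – reaction time 16 min, room temperature · Buffer or medium – 50 mM HEPES pH 7.4 with 4.542 mM MgCl2, 0.005% Tween 20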
WT yeast gro inh: growth inhibition of WT yeast, mitochondrial fusion screen. AID 1362. mitochondrial fusion phenotypic screen, WT strain. inhibition, % at 10 µM. hit rate 2.1% among 190,000; in the data active = inhibition above about 58%; tested in S. cerevisiae
An asterisk follows results filed as active; x = no result given.

SMILES	L major viab	PMI activator	PMI act satM6P	Diaph act CS	WT yeast gro inh
Cc1ccc(-c2cnc(SCC(=O)N3CCCc4ccccc43)n2C)cc1	-1.6	0.8	0.8	0.8	25.4
COc1ccc(N/C=C\C(=O)c2ccc3c(c2)OCO3)cc1OC	88.0*	0.9	0.8	0.9	4.8
CCCCN(C)C(=O)CCC(=O)Nc1ccc2nc(N3CCN(C)CC3)cc(C)c2c1	4.6	1.1	1.1	1.2	22.7
CC(C)SCCCOc1ccc(C(C)(C)C)cc1	-5.9	1	1	0.9	2.9
NNC(=O)c1ccc(COc2cccc3ccccc23)cc1	-3.9	1	0.9	0.9	72.6*
COC(=O)c1ccc(NC(=S)N(Cc2cccnc2)Cc2ccco2)cc1	100.2*	1	1.1	1	-1.1
CC1=NOC(=O)/C1=C\c1ccc(-c2ccccc2Br)o1	98.8*	0.6	0.6	0.7	72.4*
N=c1n(Cc2ccccc2)c2ccccc2n1CC(O)c1ccco1 (centres undefined)	89.3*	1.1	1.1	1	-5.0
O=C(CSc1nnc2c(n1)[nH]c1ccccc12)Nc1ccc2c(c1)OCO2	-3.4	1	1	0.9	-4.2
S=C(c1ccc(-c2cc(Cl)ccc2Cl)o1)N1CCCCC1	54.4*	0.8	1	0.8	49.8
CCN1/C(=C/C=C/C=C/c2sc3ccccc3[n+]2CC)Sc2ccccc21	100.4*	1.3	1.7	1.1	85.8
Cc1ccc(NC(=O)NNC(=O)Cn2nc(-c3ccccc3)c(-c3ccccc3)c(C#N)c2=O)cc1	-6.3	0.8	0.9	0.8	-7.9
CC(CNCC1CCCO1)COc1ccccc1 (centres undefined)	62.0*	1	1	0.9	-7.9
CN(C)CCCN(Cc1ccccc1)C(=S)NCc1ccccc1	85.8*	1	1	1	-13.1
O=C(c1ccc(Cl)c(S(=O)(=O)Nc2ccc(F)cc2)c1)N1CCN(c2ccccn2)CC1	18.0	1	1	0.9	1.6
CCN(CC)CCOC(=O)c1ccc(NC(=O)/C=C/c2cccs2)cc1	69.0*	1.2	1.1	1	5.2
COc1cc(/C=C2/C(=O)ON=C2c2ccccc2)ccc1O	87.6*	1.1	1.1	0.8	-10.8
O=C1CN(C(=O)CSc2nc(-c3ccc(Cl)cc3)cs2)c2ccccc2N1	-5.8	1	1	0.7	20.2
CCCCNC(=S)N(C)/N=C/c1sc(N2CCCCC2)nc1-c1cccs1	96.0*	0.9	0.9	0.8	14.8
COc1cccc(CN2CCN(C3CCN(c4ccccc4C)CC3)CC2CCO)c1 (centres undefined)	92.4*	0.9	0.8	1	-6.3
O=C(NCc1ccccc1Cl)c1ccc(S(=O)(=O)Nc2cccc(C(F)(F)F)c2)cc1	61.1*	0.7	0.8	0.8	-27.1
CC(OC(=O)C1=Cc2ccccc2OC1)C(=O)NC(C)(C)C (centres undefined)	9.7	1	1	1	6.6
Cc1cc(C)nc(NNC(=O)c2ccccc2O)n1	-3.2	1.1	1.1	1	-3.3
Cc1ccc(C(=O)C(OC(=O)CNS(=O)(=O)c2ccccc2)c2ccccc2)cc1 (centres undefined)	-4.1	0.8	0.8	0.7	19.7
CN1CCN(S(=O)(=O)c2cccc(C(=O)NCc3ccccc3Cl)c2)CC1	-2.3	1	0.9	0.9	16.2
SMILES	L major viab	PMI activator	PMI act satM6P	Diaph act CS	WT yeast gro inh
Cc1cc(NC(=O)COC(=O)c2oc3c(Cl)cccc3c2C)no1	-3.3	1	0.9	1	5.7
COc1ccc(-n2c(C)nc3sc4c(c3c2=O)CCC4)cc1	-1.7	0.9	0.9	0.9	1.0
COc1c(C)cccc1C(=O)Nc1ccc(CN2CCOCC2)cc1	98.2*	0.7	0.9	0.9	-4.3
O=C(NCc1cccnc1)c1cn(-c2ccccc2)nc1-c1ccccc1	7.6	1	1	0.9	5.9
CCOC(=O)C(C)Oc1ccc(C2NC(=O)NC(C)=C2C(=O)Nc2ccccc2C)cc1 (centres undefined)	-0.1	1	1.1	0.9	-2.4
Cc1ccc(OC/C(=N\O)C(C)(C)C)c([N+](=O)[O-])c1	2.3	0.9	0.8	0.8	-8.7
COCCCNCCCOc1ccc(C)cc1Br	98.9*	1.1	1.1	0.9	-2.5
CC1CCCCC1NC(=O)COC(=O)c1c2c(nc3ccccc13)/C(=C/c1ccco1)CC2 (centres undefined)	33.8	1.7	2*	0.6	0.8
CCOC(=O)N1CCC(N2Cc3cccc(C(=O)NCc4ccccc4OC)c3C2=O)CC1	6.6	1	1	0.9	24.1
Cc1nc(Cl)c2c(n1)N(CC(N)=O)C(=O)CO2	-5.8	1	1.1	0.9	-7.6
Cc1onc(-c2ccccc2)c1C(=O)Nc1ccccc1N1CCOCC1	68.9*	0.8	0.8	0.8	5.3
O=[N+]([O-])c1ccccc1/C=N/Nc1nc(N2CCCC2)nc(N2CCCC2)n1	1.1	1	1	1	16.6
O=C(NC1CCN(Cc2ccccc2)CC1)c1ccc2c(c1)[nH]c(=O)n2Cc1ccc(F)cc1	34.7	x	x	x	-8.0
CC(C)[C@H](NC(=O)[C@H](CCCN=C(N)N)NC(=O)NC(Cc1ccccc1)C(=O)O)C(=O)NC(C=O)CCCN=C(N)N (some centres undefined)	82.4*	1	1.1	1	-7.6
Cc1ccc(/C=N/Nc2nc(N3CCCCC3)nc(N3CCCCC3)n2)o1	41.8	1.1	1	0.9	19.6
COc1ccc(CCNC(=O)c2c(N)no[n+]2[O-])cc1OC	-7.9	0.9	0.8	0.9	-1.4
COc1ccc(C2=NN(C(=O)c3cccs3)C(c3ccccc3O)C2)cc1 (centres undefined)	41.0	0.9	0.9	0.9	85.3*
Cc1ccc(OCc2nnnn2-c2ccccc2)cc1	0.6	0.9	1	0.8	-2.4
O=C(NNC(=O)c1cc([N+](=O)[O-])ccc1Cl)c1cccs1	-0.7	1	1	0.9	14.7
Cc1ccc(NC(=O)C2CCN(c3cnccn3)CC2)cc1	78.0*	1	1.1	0.9	-5.1
CC(NC(=O)/C(=C/c1ccc2c(c1)OCO2)NC(=O)c1cccc([N+](=O)[O-])c1)C(=O)O (centres undefined)	1.3	1.2	1.1	1.1	-7.7
O=[N+]([O-])c1cc2c(cc1/C=N/Nc1nc(N3CCCC3)nc(N3CCCC3)n1)OCO2	75.7*	0.9	0.8	0.8	16.5
O=C(/C=C/c1ccccc1)NC(=S)Nc1ccccc1C(=O)NC1CCCCC1	99.5*	1.1	1.1	1	-2.5
CCCn1nnc(NC(=O)c2ccc(-c3cccc(Cl)c3)o2)n1	76.8*	0.9	1	0.8	73.9*
